ChEMBL document CHEMBL2311339, “Identification of GZD824 as an orally bioavailable inhibitor that targets phosphorylated and nonphosphorylated breakpoint cluster region-Abelson (Bcr-Abl) kinase and overcomes clinically acquired mutation-induced resistance against imatinib” (J Med Chem, 2013)
Calls of active or inactive are those of the source. The calls are words filed in the database; no cut-off is given here.

Legend:
Mus musculus = assay: Toxicity in human K562 cells xenografted mouse assessed as body weight loss relative to vehicle-treated control; type: organism-based; conditions: in vivo
In short: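 K562 cells (2.5 × 10^7 cells/mL in normal saline, 0.2 mL) were injected subcutaneously into the right flank. Mice were randomized once mean tumor volume reached 100−200 mm3, n = 10 per group. Dosing was by oral gavage once daily for 14 days in 1% DMSO/22.5% Cremophor/7.5% ethanol/69% saline. Tumor volume (L × W²/2) and body weight were measured every 2 days; unpaired t test versus vehicle.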

BaF3 [1] = assay: Antitumor activity against mouse BA/F3 cells expressing BCR-ABL T315I mutant allografted in SCID mouse assessed as suppression of cell proliferation at 5 to 20 mg/kg/day, po qd for 10 days relative to untreated vehicle; type: functional, organism-based
In short: (§1)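 Ba/F3 Bcr-Abl T315I cells stably carrying firefly luciferase, in saline, were injected i.v. into SCID nude mice (2 × 10^6 cells/0.1 mL). Imaging began 5−7 days later: i.p. D-luciferin, halothane anaesthesia, images after 5 min. Mice were randomised by signal and dosed by oral gavage once daily for 10 days (5, 10, 20 mg/kg/day; imatinib 100 mg/kg; vehicle). Luminescence was quantified; survival by Kaplan−Meier with log-rank test.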

[2] = target: Tyrosine-protein kinase ABL1 (Homo sapiens, UniProt P00519, F317I); assay: Binding affinity to non phosphorylated ABL1 F317I mutant (unknown origin) after 1 hr
[3] = Cytotoxicity against mouse BA/F3 cells expressing wild type BCR-ABL assessed as growth inhibition after 72 hrs by CCK-8 assay; conditions: BaF3, 72 h
[4] = Antitumor activity against mouse BA/F3 cells expressing BCR-ABL T315I mutant allografted in SCID mouse assessed as increase in median survival at 10 mg/kg/day, po qd for 10 days; type: functional, BaF3; in short: as §1
[5] = Cytotoxicity against mouse BA/F3 cells expressing BCR-ABL E359V mutant assessed as growth inhibition after 72 hrs by CCK-8 assay; conditions: BaF3, 72 h
[6] = Cytotoxicity against human KU812 cells expressing BCR-ABL assessed as growth inhibition after 72 hrs by CCK-8 assay; type: functional, cell-based; conditions: KU812, 72 h
In short: (§2)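 Log-phase human leukemia cells were seeded at about 3000 cells/well and treated 24 h later for 72 h. CCK-8 was then incubated with the cells for 3 h and read as OD450 − OD650. Viability was normalized to vehicle wells and cell-free blanks, and IC50 taken as the mean of three experiments.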

[7] = Apparent permeability from basolateral to apical side in human Caco2 cells by LC-MS/MS analysis; type: ADME, cell-based; conditions: Caco-2
[8] = Antitumor activity against mouse BA/F3 cells expressing BCR-ABL T315I mutant allografted in SCID mouse assessed as increase in median survival at 20 mg/kg/day, po qd for 10 days; type: functional, BaF3; in short: as §1
[9] = Antitumor activity against mouse BA/F3 cells expressing BCR-ABL T315I mutant allografted in SCID mouse assessed as increase in median survival at 5 mg/kg/day, po qd for 10 days; type: functional, BaF3; in short: as §1
MOLT-4 = assay: Cytotoxicity against human MOLT4 cells […] assessed as growth inhibition after 72 hrs by CCK-8 assay; type: functional, cell-based; conditions: MOLT-4, 72 h; in short: as §2
[10] = target: Tyrosine-protein kinase receptor Tie-1 (Homo sapiens) (UniProt P35590); assay: Binding affinity to TIE1 (unknown origin) at 10 nM after 2 hrs by FRET assay
[11] = AUC (0 to t) in rat at 25 mg/kg, po; type: ADME, organism-based; design: dose 25 mg/kg, route oral; conditions: plasma
In short: (§3)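 Bismesylate salt given to rats as a single iv dose of 5 mg/kg or a single oral dose of 25 mg/kg. Plasma drug levels were followed over time to derive the PK parameters. The 12 h and 24 h plasma levels come from the oral 25 mg/kg dose.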

[12] = AUC (0 to t) in rat at 5 mg/kg, iv; type: ADME, organism-based; design: dose 5 mg/kg, route intravenous; conditions: plasma; in short: as §3
Rattus norvegicus = assay: Volume of distribution at steady state in rat at 25 mg/kg, po; type: ADME, organism-based; design: dose 25 mg/kg, route oral; conditions: in vivo
In short: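 Test compound given to rats as its bismesylate salt in a single dose, 5 mg/kg iv or 25 mg/kg by mouth. Plasma drug levels were monitored after dosing, and PK parameters including Vss were reported per route.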

[13] = target: Tyrosine-protein kinase ABL1 (Homo sapiens, UniProt P00519, T315I); assay: Binding affinity to non phosphorylated ABL1 T315I mutant (unknown origin) after 1 hr
[14] = Cytotoxicity against mouse BA/F3 cells expressing BCR-ABL H396R mutant assessed as growth inhibition after 72 hrs by CCK-8 assay; conditions: BaF3, 72 h
[15] = target: Proto-oncogene tyrosine-protein kinase Src (Homo sapiens) (UniProt P12931); assay: Binding affinity to SRC (unknown origin) at 10 nM after 2 hrs by FRET assay
[16] = target: Platelet-derived growth factor receptor alpha (Homo sapiens) (UniProt P16234); assay: Binding affinity to PDGFRalpha (unknown origin) at 10 nM after 2 hrs by FRET assay
[17] = Cytotoxicity against mouse BA/F3 cells expressing BCR-ABL L248V mutant assessed as growth inhibition after 72 hrs by CCK-8 assay; conditions: BaF3, 72 h
[18] = target: Tyrosine-protein kinase ABL1 (Homo sapiens, UniProt P00519, H396P); type: cell-based
[19] = target: Platelet-derived growth factor receptor beta (Homo sapiens) (UniProt P09619); assay: Binding affinity to PDGFRbeta (unknown origin) at 10 nM after 2 hrs by FRET assay
BaF3 [20] = assay: Antitumor activity against mouse BA/F3 cells expressing BCR-ABL G250E mutant allografted in po dosed SCID mouse assessed as reduction of hepatosplenomegaly administered qd for 14 days; type: functional, organism-based
[21] = target: Tyrosine-protein kinase ABL1 (Homo sapiens, UniProt P00519, E255K); assay: Binding affinity to phosphorylated ABL1 E255K mutant (unknown origin) after 1 hr
[22] = Cytotoxicity against mouse BA/F3 cells expressing BCR-ABL E255K mutant assessed as growth inhibition after 72 hrs by CCK-8 assay; conditions: BaF3, 72 h
[23] = Mean residence time in rat at 5 mg/kg, iv; type: ADME, organism-based; design: dose 5 mg/kg, route intravenous; conditions: in vivo; in short: as §3
K562 = assay: Cytotoxicity against imatinib-resistant human K562 cells expressing BCR-ABL Q252H mutant assessed as growth inhibition after 72 hrs by CCK-8 assay; type: functional, cell-based; conditions: K562, 72 h
In short: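 The K562 subline was made imatinib-resistant by 3 months of exposure to imatinib from 0.1 to 5 μM, followed by clonal selection and sequencing to confirm Q252H. Cells were seeded at about 3000 cells/well, treated 24 h later for 72 h, then given CCK-8 for 3 h. Read-out was OD450 − OD650 normalized to vehicle; IC50 is the mean of three experiments.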

[24] = target: Voltage-gated inwardly rectifying potassium channel KCNH2 (Homo sapiens, UniProt Q12809); assay: Inhibition of human ERG expressed in CHO cells at up to 30 uM after 2.5 hrs by Rb+ efflux assay; type: cell-based
[25] = target: Tyrosine-protein kinase ABL1 (Homo sapiens, UniProt P00519, Y253F); assay: Inhibition of human recombinant ABL1 Y253F mutant expressed in insect cells after 30 mins by FRET assay; type: cell-based

Chain of Tyrosine-protein kinase receptor Tie-1 (Homo sapiens) (P35590 whole entry): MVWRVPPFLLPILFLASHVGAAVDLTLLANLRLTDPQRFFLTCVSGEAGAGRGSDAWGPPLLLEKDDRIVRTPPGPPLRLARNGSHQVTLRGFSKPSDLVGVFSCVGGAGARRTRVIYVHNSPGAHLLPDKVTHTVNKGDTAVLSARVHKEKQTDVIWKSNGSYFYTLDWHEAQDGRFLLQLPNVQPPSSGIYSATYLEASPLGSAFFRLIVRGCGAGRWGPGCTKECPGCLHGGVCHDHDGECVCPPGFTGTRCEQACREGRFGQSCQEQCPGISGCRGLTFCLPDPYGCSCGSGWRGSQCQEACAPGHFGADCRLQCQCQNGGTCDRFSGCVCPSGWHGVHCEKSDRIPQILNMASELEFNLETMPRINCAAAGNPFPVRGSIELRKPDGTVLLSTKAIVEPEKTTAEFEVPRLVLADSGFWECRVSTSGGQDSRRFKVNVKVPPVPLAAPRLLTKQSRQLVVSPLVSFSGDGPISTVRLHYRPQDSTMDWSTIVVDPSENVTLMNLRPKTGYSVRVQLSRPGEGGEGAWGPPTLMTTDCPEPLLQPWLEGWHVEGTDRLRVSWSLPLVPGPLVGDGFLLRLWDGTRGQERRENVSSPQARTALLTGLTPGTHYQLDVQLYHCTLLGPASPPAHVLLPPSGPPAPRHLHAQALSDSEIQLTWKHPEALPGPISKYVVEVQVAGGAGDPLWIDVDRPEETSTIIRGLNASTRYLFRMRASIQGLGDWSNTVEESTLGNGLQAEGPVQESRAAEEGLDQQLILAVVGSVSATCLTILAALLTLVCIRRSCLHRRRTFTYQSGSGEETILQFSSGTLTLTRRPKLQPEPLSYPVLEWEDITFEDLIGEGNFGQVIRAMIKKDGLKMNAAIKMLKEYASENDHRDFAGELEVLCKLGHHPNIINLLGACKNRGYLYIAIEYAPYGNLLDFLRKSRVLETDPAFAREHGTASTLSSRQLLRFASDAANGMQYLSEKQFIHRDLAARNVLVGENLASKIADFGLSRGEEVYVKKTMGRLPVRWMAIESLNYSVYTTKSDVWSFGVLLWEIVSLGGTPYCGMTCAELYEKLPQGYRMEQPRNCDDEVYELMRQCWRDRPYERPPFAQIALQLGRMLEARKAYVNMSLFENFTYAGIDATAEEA
Chain of Platelet-derived growth factor receptor beta (Homo sapiens) (P09619 whole entry): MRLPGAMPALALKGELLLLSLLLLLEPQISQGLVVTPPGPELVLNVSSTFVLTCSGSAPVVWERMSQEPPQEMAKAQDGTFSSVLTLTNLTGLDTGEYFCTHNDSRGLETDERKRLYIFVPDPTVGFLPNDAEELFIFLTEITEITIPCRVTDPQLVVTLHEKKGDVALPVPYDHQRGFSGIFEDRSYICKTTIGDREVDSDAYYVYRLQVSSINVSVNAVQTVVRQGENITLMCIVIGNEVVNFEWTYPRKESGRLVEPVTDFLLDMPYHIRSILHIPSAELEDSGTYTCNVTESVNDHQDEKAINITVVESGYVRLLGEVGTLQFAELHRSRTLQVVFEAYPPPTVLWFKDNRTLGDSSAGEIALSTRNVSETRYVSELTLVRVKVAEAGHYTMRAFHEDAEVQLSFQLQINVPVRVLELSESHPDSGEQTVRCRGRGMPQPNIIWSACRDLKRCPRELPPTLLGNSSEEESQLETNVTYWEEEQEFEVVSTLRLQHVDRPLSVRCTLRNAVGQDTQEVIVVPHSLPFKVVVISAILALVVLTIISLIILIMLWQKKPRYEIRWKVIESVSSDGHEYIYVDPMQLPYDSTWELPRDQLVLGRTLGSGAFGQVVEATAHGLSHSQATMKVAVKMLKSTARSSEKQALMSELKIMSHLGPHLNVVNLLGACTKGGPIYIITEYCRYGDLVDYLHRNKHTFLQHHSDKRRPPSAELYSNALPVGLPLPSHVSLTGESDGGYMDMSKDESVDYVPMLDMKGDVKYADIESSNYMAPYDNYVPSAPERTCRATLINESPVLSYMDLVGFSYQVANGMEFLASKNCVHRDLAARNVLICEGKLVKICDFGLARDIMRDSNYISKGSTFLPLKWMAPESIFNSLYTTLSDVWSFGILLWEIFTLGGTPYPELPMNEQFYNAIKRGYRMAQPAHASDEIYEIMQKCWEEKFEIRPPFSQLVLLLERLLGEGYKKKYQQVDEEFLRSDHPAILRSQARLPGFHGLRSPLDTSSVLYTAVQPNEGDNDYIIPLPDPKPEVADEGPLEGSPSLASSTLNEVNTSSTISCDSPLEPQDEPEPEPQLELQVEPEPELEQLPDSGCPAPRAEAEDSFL
Chain of Proto-oncogene tyrosine-protein kinase Src (Homo sapiens) (P12931 2-536 limits assumed): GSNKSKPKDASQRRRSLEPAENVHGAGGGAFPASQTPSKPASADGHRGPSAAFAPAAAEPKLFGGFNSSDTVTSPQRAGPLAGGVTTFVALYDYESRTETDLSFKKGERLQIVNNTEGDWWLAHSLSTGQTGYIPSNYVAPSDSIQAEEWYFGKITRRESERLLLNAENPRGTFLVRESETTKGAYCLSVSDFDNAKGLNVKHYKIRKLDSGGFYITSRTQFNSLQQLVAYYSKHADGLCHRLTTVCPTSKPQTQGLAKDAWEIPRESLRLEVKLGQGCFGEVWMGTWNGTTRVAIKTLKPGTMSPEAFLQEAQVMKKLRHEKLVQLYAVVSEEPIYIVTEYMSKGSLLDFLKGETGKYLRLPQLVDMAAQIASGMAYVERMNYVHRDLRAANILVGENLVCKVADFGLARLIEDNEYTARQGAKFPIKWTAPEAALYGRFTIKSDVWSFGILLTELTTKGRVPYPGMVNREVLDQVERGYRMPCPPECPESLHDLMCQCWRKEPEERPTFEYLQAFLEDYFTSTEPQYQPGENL
Chain of Voltage-gated inwardly rectifying potassium channel KCNH2 (Q12809 whole entry): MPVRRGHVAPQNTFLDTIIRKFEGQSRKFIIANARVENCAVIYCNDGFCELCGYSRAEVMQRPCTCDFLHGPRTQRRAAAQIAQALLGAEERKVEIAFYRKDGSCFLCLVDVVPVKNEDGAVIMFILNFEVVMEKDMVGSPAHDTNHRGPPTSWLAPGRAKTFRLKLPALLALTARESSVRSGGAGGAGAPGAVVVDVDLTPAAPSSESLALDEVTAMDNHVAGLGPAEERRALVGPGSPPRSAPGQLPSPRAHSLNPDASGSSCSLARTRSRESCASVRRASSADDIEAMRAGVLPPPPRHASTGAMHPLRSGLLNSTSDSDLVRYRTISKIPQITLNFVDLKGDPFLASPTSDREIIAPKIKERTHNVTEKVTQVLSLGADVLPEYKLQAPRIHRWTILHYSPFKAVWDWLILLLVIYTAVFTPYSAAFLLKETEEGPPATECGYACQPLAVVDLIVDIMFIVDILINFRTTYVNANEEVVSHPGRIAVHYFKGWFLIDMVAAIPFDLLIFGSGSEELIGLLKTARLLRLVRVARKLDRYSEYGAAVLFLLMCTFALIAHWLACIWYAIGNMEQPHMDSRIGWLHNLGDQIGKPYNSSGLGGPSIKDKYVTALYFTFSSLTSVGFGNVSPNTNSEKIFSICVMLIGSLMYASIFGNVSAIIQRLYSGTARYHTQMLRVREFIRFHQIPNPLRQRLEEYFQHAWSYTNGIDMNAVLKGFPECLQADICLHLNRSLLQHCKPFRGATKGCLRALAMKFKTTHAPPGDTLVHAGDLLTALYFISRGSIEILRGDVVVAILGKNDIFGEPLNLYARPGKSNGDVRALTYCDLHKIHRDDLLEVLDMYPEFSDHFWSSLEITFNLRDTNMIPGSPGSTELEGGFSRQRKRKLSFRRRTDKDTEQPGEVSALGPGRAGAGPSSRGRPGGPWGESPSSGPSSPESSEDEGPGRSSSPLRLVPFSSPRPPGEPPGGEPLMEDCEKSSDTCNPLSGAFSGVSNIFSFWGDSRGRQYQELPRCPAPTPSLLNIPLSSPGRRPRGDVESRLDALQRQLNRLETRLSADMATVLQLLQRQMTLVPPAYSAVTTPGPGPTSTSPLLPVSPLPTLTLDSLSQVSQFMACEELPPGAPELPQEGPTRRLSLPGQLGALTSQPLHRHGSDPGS
Chain of Platelet-derived growth factor receptor alpha (Homo sapiens) (P16234 whole entry): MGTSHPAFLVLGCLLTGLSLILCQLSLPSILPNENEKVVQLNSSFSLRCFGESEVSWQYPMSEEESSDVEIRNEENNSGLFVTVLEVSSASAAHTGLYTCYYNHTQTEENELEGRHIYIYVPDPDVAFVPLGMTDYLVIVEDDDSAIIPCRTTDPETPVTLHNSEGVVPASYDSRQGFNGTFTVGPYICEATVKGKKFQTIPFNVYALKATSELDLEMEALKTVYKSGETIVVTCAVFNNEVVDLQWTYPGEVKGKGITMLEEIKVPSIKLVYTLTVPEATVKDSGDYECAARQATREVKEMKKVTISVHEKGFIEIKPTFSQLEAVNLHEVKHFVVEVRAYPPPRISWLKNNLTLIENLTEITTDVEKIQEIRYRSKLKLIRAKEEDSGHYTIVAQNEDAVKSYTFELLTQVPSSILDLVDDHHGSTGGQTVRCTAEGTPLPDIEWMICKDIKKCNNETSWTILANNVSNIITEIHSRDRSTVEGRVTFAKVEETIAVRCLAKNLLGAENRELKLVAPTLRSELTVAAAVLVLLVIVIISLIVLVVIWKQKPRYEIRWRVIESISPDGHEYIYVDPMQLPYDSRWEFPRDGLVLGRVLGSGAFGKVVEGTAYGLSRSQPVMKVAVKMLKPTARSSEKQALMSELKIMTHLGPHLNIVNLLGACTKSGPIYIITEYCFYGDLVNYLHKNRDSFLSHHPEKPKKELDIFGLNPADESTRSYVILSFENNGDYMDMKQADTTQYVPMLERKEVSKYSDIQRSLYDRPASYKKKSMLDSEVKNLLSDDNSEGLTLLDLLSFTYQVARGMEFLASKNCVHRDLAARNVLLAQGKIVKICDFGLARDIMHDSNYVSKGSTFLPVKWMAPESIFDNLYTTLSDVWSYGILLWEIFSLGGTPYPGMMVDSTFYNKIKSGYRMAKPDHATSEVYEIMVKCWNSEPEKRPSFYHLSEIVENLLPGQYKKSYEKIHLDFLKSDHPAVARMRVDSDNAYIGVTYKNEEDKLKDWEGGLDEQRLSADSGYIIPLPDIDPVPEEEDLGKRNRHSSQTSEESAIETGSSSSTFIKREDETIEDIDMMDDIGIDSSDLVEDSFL

SMILES: Cc1ccc(C(=O)Nc2ccc(CN3CCN(C)CC3)c(C(F)(F)F)c2)cc1C#Cc1cnc2[nH]ncc2c1 [OLVEREMBATINIB]
- Activity (Mus musculus): < 5%
- Activity (BaF3 [1]): Active
- Kd [2]: 1.8 nM
- IC50 [3]: 1 nM
- Survival [4]: 24.6 days
- IC50 [5]: 2.3 nM
- IC50 [6]: 0.13 nM
- Papp B→A [7]: 2.8 nm/s
- Survival [8]: 31.9 days
- Survival [9]: 23.7 days
- IC50 (MOLT-4): 26.3 nM
- Activity [10]: inactive
- AUC(0-t) [11]: 6.7 µg·h/mL
- AUC(0-t) [12]: 2.74 µg·h/mL
- Vdss (Rattus norvegicus): 53.2 L/kg
- Kd [13]: 0.71 nM
- IC50 [14]: 5.5 nM
- Activity [15]: inactive
- Activity [16]: inactive
- IC50 [17]: 7.3 nM
- IC50 [18]: 0.35 nM
- Activity [19]: inactive
- Activity (BaF3 [20]): Active
- Kd [21]: 0.28 nM
- IC50 [22]: 3.5 nM
- MRT [23]: 6.7 h
- IC50 (K562): 4.5 nM
- inhibition (INH) [24]: Not Active
- IC50 [25]: 0.35 nM
